For one compound, MIC and zone of inhibition results are on record in ChEMBL document CHEMBL1933017, “Synthesis and biological evaluation of some thiazolidinones as antimicrobial agents” (2012).

In brackets after ≈: the same amount, converted by molar mass.

Test [1] relates to Aspergillus fumigatus. Nature of the test: Antifungal activity against Aspergillus fumigatus after 48 hrs by agar streak dilution method. Format: functional. The procedure, abridged: (§1)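 Fungal MIC by agar streak dilution on Sabouraud dextrose agar, poured 4–5 mm deep. Compound from a DMSO stock (100 μg/mL) was incorporated at serial concentrations of 3.12–100 µg/mL. Plates were inoculated with about 10⁵ CFU/mL of suspension and incubated at (37 ± 1) °C for 48 h. Each value is the mean of three independent experiments.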

For test [2], the system named is Bacillus cereus. Nature of the test: Antibacterial activity against Bacillus cereus after 24 hrs by agar streak dilution method. Format: functional. In outline:
(§2)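 MIC by agar streak dilution. Graded amounts of DMSO stock (100 μg/mL) were mixed into molten sterile nutrient agar and poured 4–5 mm deep. Serial concentrations spanned 3.12–100 µg/mL. Plates were inoculated with about 10⁵ CFU/mL of bacterial suspension and incubated at (37 ± 1) °C for 24 h. Each value is the mean of three independent experiments.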

Test [3] deals with Escherichia coli. The experiment in a line: Antibacterial activity against Escherichia coli at 100 ug/disc after 24 hrs by disc diffusion method. As to conditions: read-out: DIZ. Type of test: functional. The procedure, abridged: (§3)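 Paper disc diffusion on autoclaved Mueller-Hinton agar poured 5 mm deep. Agar was swab-inoculated with 10⁵ CFU/mL suspension (0.5 McFarland). Discs 6.25 mm across were soaked in compound solution in DMSO (3.12–100 µg/mL) and plates incubated 24 h at (37 ± 1) °C. Read-out was inhibition zone (mm). DMSO control disc; ciprofloxacin or ketoconazole reference, 100 µg/disc. Mean of three independent experiments.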

Test [4] concerns Candida albicans. Nature of the test: Antifungal activity against Candida albicans at 100 ug/disc after 24 hrs by disc diffusion method. Type of test: functional. Conditions: read-out: DIZ. In outline: as §3
In general terms: In agar diffusion tests the substance spreads into inoculated agar from a disc or well.

Test [5] deals with Escherichia coli. The experiment in a line: Antibacterial activity against Escherichia coli after 24 hrs by agar streak dilution method. Format: functional. The procedure, abridged:
as §2

Test [6] deals with Proteus vulgaris. Nature of the test: Antibacterial activity against Proteus vulgaris after 24 hrs by agar streak dilution method. Format: functional. The procedure, abridged: as §2
Test [7] has as its system Aspergillus clavatus. Nature of the test: Antifungal activity against Aspergillus clavatus at 100 ug/disc after 24 hrs by disc diffusion method. Format: functional. As to conditions: read-out: DIZ. In outline:
as §3

In test [8] the test system is Proteus vulgaris. Nature of the test: Antibacterial activity against Proteus vulgaris at 100 ug/disc after 24 hrs by disc diffusion method. Format: functional. As to conditions: read-out: DIZ. In outline: as §3
Test [9] has as its system Staphylococcus aureus. Nature of the test: Antibacterial activity against Staphylococcus aureus at 100 ug/disc after 24 hrs by disc diffusion method. Type of test: functional. Conditions: read-out: DIZ. In outline: as §3
Test [10] has as its system Pseudomonas aeruginosa. Nature of the test: Antibacterial activity against Pseudomonas aeruginosa […] after 24 hrs by agar streak dilution method. Format: functional.
The test system of test [11] is Aspergillus niger. Nature of the test: Antifungal activity against Aspergillus niger after 48 hrs by agar streak dilution method. Format: functional. The procedure, abridged:
as §1

For test [12], the system named is Bacillus cereus. The experiment in a line: Antibacterial activity against Bacillus cereus at 100 ug/disc after 24 hrs by disc diffusion method. Type of test: functional. As to conditions: read-out: DIZ. The procedure, abridged:
as §3

Test [13] has as its system Salmonella typhi. The experiment in a line: Antibacterial activity against Salmonella Typhi after 24 hrs by agar streak dilution method. Type of test: functional, Salmonella enterica subsp. enterica serovar Typhi. As to conditions: Salmonella enterica. In outline: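 Agar streak dilution: DMSO stock (100 µg/mL) graded into molten sterile nutrient agar, poured 4–5 mm deep and solidified. Plates carry serial dilutions spanning 3.12–100 µg/mL. Applied ~10⁵ CFU/mL suspension, then incubated 24 h at (37 ± 1) °C. MIC read as the lowest inhibitory concentration; each value is the mean of three independent experiments.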

For test [14], the system named is Shigella flexneri. Nature of the test: Antibacterial activity against Shigella flexneri at 100 ug/disc after 24 hrs by disc diffusion method. Type of test: functional. As to conditions: read-out: DIZ. The procedure, abridged:
as §3

Test [15] has as its system Salmonella typhi. The experiment in a line: Antibacterial activity against Salmonella Typhi at 100 ug/disc after 24 hrs by disc diffusion method. As to conditions: Salmonella enterica, read-out: DIZ. Format: functional, Salmonella enterica subsp. enterica serovar Typhi. In outline: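 Paper disc diffusion on Mueller-Hinton agar poured 5 mm deep; 10⁵ CFU/mL suspension (0.5 McFarland) swabbed over surface. 6.25 mm filter paper discs soaked in compound in DMSO, incubated 24 h at (37 ± 1) °C; inhibition zone diameter in mm. DMSO disc as blank; ciprofloxacin 100 µg/disc as reference. Mean of three independent experiments.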

Test [16] deals with Pseudomonas aeruginosa. The experiment in a line: Antibacterial activity against Pseudomonas aeruginosa at 100 ug/disc after 24 hrs by disc diffusion method. Format: functional. Conditions: read-out: DIZ. In outline:
as §3

Test [17] deals with Klebsiella pneumoniae. Nature of the test: Antibacterial activity against Klebsiella pneumoniae at 100 ug/disc after 24 hrs by disc diffusion method. Format: functional. As to conditions: read-out: DIZ. The procedure, abridged: as §3
Test [18] relates to Aspergillus fumigatus. Nature of the test: Antifungal activity against Aspergillus fumigatus at 100 ug/disc after 24 hrs by disc diffusion method. Format: functional. As to conditions: read-out: DIZ. The procedure, abridged:
as §3

Test [19] concerns Klebsiella pneumoniae. The experiment in a line: Antibacterial activity against Klebsiella pneumoniae […] after 24 hrs by agar streak dilution method. Format: functional.
Test [20] concerns Aspergillus clavatus. Nature of the test: Antifungal activity against Aspergillus clavatus after 48 hrs by agar streak dilution method. Type of test: functional. The procedure, abridged:
as §1

The test system of test [21] is Shigella flexneri. Nature of the test: Antibacterial activity against Shigella flexneri after 24 hrs by agar streak dilution method. Format: functional. In outline: as §2
In test [22] the test system is Aspergillus niger. Nature of the test: Antifungal activity against Aspergillus niger at 100 ug/disc after 24 hrs by disc diffusion method. Type of test: functional. Conditions: read-out: DIZ. In outline:
as §3

Test [23] deals with Staphylococcus aureus. The experiment in a line: Antibacterial activity against Staphylococcus aureus after 24 hrs by agar streak dilution method. Type of test: functional. The procedure, abridged:
as §2

The subject of test [24] is Candida albicans. Nature of the test: Antifungal activity against Candida albicans after 48 hrs by agar streak dilution method. Type of test: functional. In outline:
as §1

In general, MIC refers to the lowest concentration that inhibits growth of the organism. A high value points to weaker potency. For the compound `CCN1CCN(CC2SC(c3cccc(O)c3O)N(c3ccc(Nc4nc(Oc5cc(=O)n(C)c6ccccc56)nc(N(C)C)n4)cc3)C2=O)CC1` (centres undefined), the MIC in test [1], in test [2], in test [5], in [6], in [10] and in test [11] was 100 µg/mL (≈ 138 µM) each time. Further, the MIC in test [13], in test [19], in [20], in test [21], in test [23] and in test [24] was 100 µg/mL (≈ 138 µM) throughout. Moreover, the zone of inhibition at 100 µg/disc is less than 10 mm in test [3]; less than 10 mm in test [4]; 12 mm in test [7]; 13 mm in test [8]; less than 10 mm in [9]; 12 mm in test [12]. The zone of inhibition at 100 µg/disc is less than 10 mm in test [14]; 14 mm in [15]; 11 mm in test [16]; 16 mm in test [17]; 13 mm in [18]; less than 10 mm in [22].
